The nature of data set [1]: Inhibition of bovine spleen adenosine deaminase type 9 by spectrophotometry. Further details: species or system Bos taurus. The procedure, abridged: (§1)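 Bovine spleen ADA type IX (0.3 nM) with 50 µM adenosine in 50 mM potassium phosphate, pH 7.2, at 30 °C. Deamination read as the A262 change over 2 min, against a substrate-free blank. DMSO ≤4% final. Screened at 10^-5 M; actives retested at 10-5 to 10-11 M in triplicate. IC50 taken by linear regression of log concentration-response, then converted to Ki by Cheng-Prusoff.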

Data set [2] relates to Rattus norvegicus. As to the kind of experiment: Antiinflammatory activity in DNBS-induced Sprague-Dawley rat colitis model assessed as reduction in DNBS-induced increase in colonic tissue malondialdehyde level at 5 to 45 umol/kg, ip for 7 days administered 1 day before colitis induction. Type of data set: functional, organism-based. A digest of the protocol:
(§2)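 Rats (male Sprague-Dawley) received intrarectal DNBS (15 mg in 50% ethanol), with ip dosing for 7 days from 1 day before; n=6 per group. Colon was taken at day 6, homogenized in cold 20 mmol/L Tris-HCl, pH 7.4, and spun 1500g for 10 min at 4 °C. MDA was measured by colorimetric kit and expressed as µmol per mg tissue.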

Data set [3] deals with Rattus norvegicus. As to the kind of experiment: Antiinflammatory activity in DNBS-induced Sprague-Dawley rat colitis model assessed as DNBS-induced increase in spleen weight at 15 umol/kg, ip for 7 days administered 1 day before colitis induction. Type of data set: functional. A digest of the protocol:
(§3)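 Colitis was induced in male Sprague-Dawley rats (250-300 g) by intrarectal DNBS, 15 mg in 0.25 mL 50% ethanol, under isoflurane. Drug was given ip daily for 7 days from 1 day before induction; six rats per group; vehicle controls. Spleen was weighed at assessment 6 days after DNBS and expressed as % increase, as an index of systemic inflammation.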

Data set [4] concerns Rattus norvegicus. As to the kind of experiment: Antiinflammatory activity in ip dosed Sprague-Dawley rat colitis model assessed as reduction in DNBS-induced increase in colonic tissue TNFalpha level administered for 7 days 1 day before colitis induction. It counts as functional, organism-based. The procedure, abridged: (§4)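 In male Sprague-Dawley rats with intrarectal DNBS colitis (15 mg in 50% ethanol), dosing was ip for 7 days from 1 day before induction; six per group. Colon samples from day 6 were stored at -80 °C, homogenized at 4 °C in PBS, pH 7.2 (0.3 mL/100 mg), and centrifuged at 13400g for 20 min. TNF-α was measured by ELISA and expressed as pg/mg tissue.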

Data set [5] relates to Rattus norvegicus. In words: Antiinflammatory activity in DNBS-induced Sprague-Dawley rat colitis model assessed as DNBS-induced macroscopic damage in colon at 45 umol/kg, ip for 7 days administered 1 day before colitis induction. Type of data set: functional. A digest of the protocol: (§5)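 DNBS colitis was induced in male Sprague-Dawley rats (250-300 g): 15 mg in 0.25 mL 50% ethanol given intrarectally. Dosing was ip for 7 days, beginning 1 day before DNBS; n=6 per group; vehicle controls. Six days after DNBS, the whole colon was scored for macroscopic damage by two observers blinded to treatment.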

The test system of data set [6] is Rattus norvegicus. In words: Antiinflammatory activity in DNBS-induced Sprague-Dawley rat colitis model assessed as reduction in DNBS-induced increase in colonic tissue malondialdehyde level at 0.25 umol/kg, ip for 7 days administered 1 day before colitis induction. It counts as functional, organism-based. A digest of the protocol: as §2
Data set [7] relates to Rattus norvegicus. In words: Antiinflammatory activity in DNBS-induced Sprague-Dawley rat colitis model assessed as DNBS-induced macroscopic damage in colon at 15 umol/kg, ip for 7 days administered 1 day before colitis induction. Type of data set: functional. A digest of the protocol:
as §5

The test system of data set [8] is Rattus norvegicus. In words: Antiinflammatory activity in ip dosed Sprague-Dawley rat colitis model assessed as reduction in DNBS-induced increase in colonic tissue malondialdehyde level administered for 7 days 1 day before colitis induction. It counts as functional, organism-based. A digest of the protocol:
as §2

Data set [9] deals with Rattus norvegicus. In words: Antiinflammatory activity in DNBS-induced Sprague-Dawley rat colitis model assessed as DNBS-induced increase in spleen weight at 45 umol/kg, ip for 7 days administered 1 day before colitis induction. Type of data set: functional. A digest of the protocol: as §3
The test system of data set [10] is Rattus norvegicus. As to the kind of experiment: Toxicity in Sprague-Dawley rat assessed as behavioral changes at 5 to 45 umol/kg, ip for 7days. Type of data set: organism-based. As to conditions: in vivo, 168 h.
Data set [11] concerns Rattus norvegicus. As to the kind of experiment: Toxicity in Sprague-Dawley rat assessed as variation in body weight at 5 to 45 umol/kg, ip for 7days. Type of data set: organism-based. Particulars: in vivo, 168 h.
Data set [12] relates to Rattus norvegicus. In words: Antiinflammatory activity in ip dosed Sprague-Dawley rat colitis model assessed as reduction in DNBS-induced macroscopic damage in colon administered for 7 days 1 day before colitis induction. It counts as functional, organism-based. A digest of the protocol: as §5
Data set [13] has as its system Rattus norvegicus. In words: Antiinflammatory activity in DNBS-induced Sprague-Dawley rat colitis model assessed as DNBS-induced macroscopic damage in colon at 5 umol/kg, ip for 7 days administered 1 day before colitis induction. It counts as functional. The procedure, abridged:
as §5

The subject of data set [14] is Rattus norvegicus. As to the kind of experiment: Antiinflammatory activity in DNBS-induced Sprague-Dawley rat colitis model assessed as DNBS-induced increase in colonic tissue TNFalpha level at 45 umol/kg, ip for 7 days administered 1 day before colitis induction. Type of data set: functional. A digest of the protocol:
as §4

The test system of data set [15] is Rattus norvegicus. In words: Antiinflammatory activity in DNBS-induced Sprague-Dawley rat colitis model assessed as DNBS-induced increase in spleen weight at 5 umol/kg, ip for 7 days administered 1 day before colitis induction. Type of data set: functional. The procedure, abridged:
as §3

Data set [16] relates to Rattus norvegicus. As to the kind of experiment: Antiinflammatory activity in DNBS-induced Sprague-Dawley rat colitis model assessed as body weight gain at 45 umol/kg, ip for 7 days administered 1 day before colitis induction. It counts as functional. A digest of the protocol: (§6)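 Male Sprague-Dawley rats (250-300 g) under brief isoflurane received 15 mg DNBS in 0.25 mL 50% ethanol intrarectally, 8 cm proximal to anus. Drug was given ip for 7 days starting 1 day before DNBS; controls received vehicle; n=6 per group. Body weight was recorded daily from the start of dosing, and the change was taken at day 6 after DNBS.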

Data set [17] deals with Rattus norvegicus. In words: Antiinflammatory activity in DNBS-induced Sprague-Dawley rat colitis model assessed as body weight loss at 5 umol/kg, ip for 7 days administered 1 day before colitis induction. It counts as functional. The procedure, abridged: as §6
In data set [18] the test system is Rattus norvegicus. In words: Antiinflammatory activity in ip dosed Sprague-Dawley rat colitis model assessed as reduction in DNBS-induced increase in spleen weight administered for 7 days 1 day before colitis induction. It counts as functional, organism-based. The procedure, abridged:
as §3

The subject of data set [19] is Rattus norvegicus. As to the kind of experiment: Antiinflammatory activity in ip dosed Sprague-Dawley rat colitis model assessed as reduction in DNBS-induced decrease in body weight administered for 7 days 1 day before colitis induction. It counts as functional, organism-based. The procedure, abridged:
as §6

For data set [20], the system named is Rattus norvegicus. As to the kind of experiment: Toxicity in Sprague-Dawley rat assessed as variation in food intake at 5 to 45 umol/kg, ip for 7days. Type of data set: organism-based. Particulars: in vivo, 168 h.
Data set [21] has as its system Rattus norvegicus. As to the kind of experiment: Toxicity in Sprague-Dawley rat assessed as mortality at 5 to 45 umol/kg, ip for 7days. As to conditions: in vivo, 168 h. Type of data set: organism-based.
Data set [22] relates to Rattus norvegicus. In words: Antiinflammatory activity in DNBS-induced Sprague-Dawley rat colitis model assessed as body weight loss at 15 umol/kg, ip for 7 days administered 1 day before colitis induction. Type of data set: functional. The procedure, abridged:
as §6

The species named for a further data set is Bos taurus. In words: Inhibition of bovine spleen adenosine deaminase type 9 at <= 10 uM by spectrophotometry. A digest of the protocol:
as §1

Data set [23] concerns Rattus norvegicus. As to the kind of experiment: Antiinflammatory activity in DNBS-induced Sprague-Dawley rat colitis model assessed as reduction in DNBS-induced increase in spleen weight at 0.25 umol/kg, ip for 7 days administered 1 day before colitis induction. It counts as functional, organism-based. A digest of the protocol:
as §3

Data set [24] concerns Rattus norvegicus. In words: Antiinflammatory activity in DNBS-induced Sprague-Dawley rat colitis model assessed as reduction in DNBS-induced increase in colonic tissue TNFalpha level at 0.25 umol/kg, ip for 7 days administered 1 day before colitis induction. It counts as functional, organism-based. The procedure, abridged: as §4
Data set [25] deals with Rattus norvegicus. In words: Antiinflammatory activity in DNBS-induced Sprague-Dawley rat colitis model assessed as reduction in DNBS-induced macroscopic damage in colon at 0.25 umol/kg, ip for 7 days administered 1 day before colitis induction. It counts as functional, organism-based. The procedure, abridged: as §5

SMILES strings stand for the structures. Calls of active or inactive are those of the source. No cut-off for these calls is given here.

The term Ki denotes a measure of affinity in units of concentration, obtained from inhibition or displacement. High values mean a looser hold on the target, low ones a stronger hold on the target.

Compound `O=C(Nc1ccccc1)Nc1ccc(Cn2cc3c(=O)[nH]cnc3n2)cc1` yielded an inhibitory constant (Ki) in data set [1] of 2.42 nM.

`O=C(Nc1ccc(F)cc1)Nc1ccc(Cn2cc3c(=O)[nH]cnc3n2)cc1` yielded a Ki in [1] of 1.15 nM.

Consider `O=C(Nc1ccc(Cn2cc3c(=O)[nH]cnc3n2)cc1)Nc1ccc(C(F)(F)F)cc1`, for which the outcome in the data set with Rattus norvegicus [2] and in the data set on Rattus norvegicus [6] was Active. The Activity with Rattus norvegicus [3] is 18.9%; in the data set on Rattus norvegicus [4] it was “Dose-dependent effect”; with Rattus norvegicus [5], 4.3; in the data set on Rattus norvegicus [7], 5.6; with Rattus norvegicus [8] it was “Dose-dependent effect”; with Rattus norvegicus [9], 10.1%. Besides, the Activity result with Rattus norvegicus [10] was “Non-toxic”; with Rattus norvegicus [11], “Non-toxic”; in the data set on Rattus norvegicus [12], “Dose-dependent effect”; in the data set with Rattus norvegicus [13], 6.9; in the data set with Rattus norvegicus [14], 5.8 pg/mg; in the data set with Rattus norvegicus [15], 23.8%. Moreover, the Activity is 2.3 g with Rattus norvegicus [16]; 16.5 g with Rattus norvegicus [17]; “Dose-dependent effect” with Rattus norvegicus [18]; “Dose-dependent effect” in the data set on Rattus norvegicus [19]; “Non-toxic” in the data set with Rattus norvegicus [20]; “Non-toxic” with Rattus norvegicus [21]. Besides, the Activity in the data set with Rattus norvegicus [22] stood at 10.4 g. This compound also had an inhibition constant (Ki) in data set [1] of 0.16 nM.

In turn, `O=C(Cc1ccccc1)Nc1ccc(Cn2cc3c(=O)[nH]cnc3n2)cc1` returned an inhibition constant (Ki) in [1] of 47.9 nM.

As to `O=C(Nc1ccc(Cn2cc3c(=O)[nH]cnc3n2)cc1)c1ccc(C(F)(F)F)cc1`, the affinity in [1] corresponds to a Ki of 0.51 nM.

Take `CCCCCCCCCn1cc2c(=O)[nH]cnc2n1`: in the data set filed under Bos taurus, the outcome was inactive.

For the compound `O=C(Nc1ccc(Cn2cc3c(=O)[nH]cnc3n2)cc1)c1ccc(F)cc1`, in data set [1], the affinity corresponds to a Ki of 0.96 nM.

On to `C[C@@H]1C[C@H]2[C@@H]3CCC4=CC(=O)C=C[C@]4(C)[C@@]3(F)[C@@H](O)C[C@]2(C)[C@@]1(O)C(=O)CO`, for which the result in the data set on Rattus norvegicus [2], in the data set with Rattus norvegicus [6], with Rattus norvegicus [23], in the data set on Rattus norvegicus [24] and in the data set with Rattus norvegicus [25] was Active.

`COc1ccc(C(=O)Nc2ccc(Cn3cc4c(=O)[nH]cnc4n3)cc2)cc1`: the inhibition constant (Ki) in [1] came out at 15.6 nM.

As for `CCCCCCCCCCn1cc2c(=O)[nH]cnc2n1`, the result in the data set listed under Bos taurus was inactive.

Regarding `O=C(Nc1ccc(Cn2cc3c(=O)[nH]cnc3n2)cc1)c1ccccc1`, the affinity in [1] corresponds to a Ki of 12.7 nM.

As for `CCCCCC[C@H]([C@H](C)O)n1cnc2c(N)ncnc21` [(+)-EHNA], the inhibition constant (Ki) in data set [1] came to 1.14 nM.

In the case of `COc1ccc(NC(=O)Nc2ccc(Cn3cc4c(=O)[nH]cnc4n3)cc2)cc1`, the affinity in [1] corresponds to a Ki of 28.3 nM.

In data set [1], `O=C(NCc1ccccc1)Nc1ccc(Cn2cc3c(=O)[nH]cnc3n2)cc1` had an inhibition constant (Ki) of 85.7 nM.

In [1], `CN(C)c1ccc(NC(=O)Nc2ccc(Cn3cc4c(=O)[nH]cnc4n3)cc2)cc1` registered an inhibitory constant (Ki) of 2.01 nM.

Consider `CCCCCCCCCCCn1cc2c(=O)[nH]cnc2n1`, for which the outcome in the data set listed under Bos taurus was inactive.

Turning to `O=C(Nc1ccc(Cc2ccccc2)cc1)Nc1ccc(Cn2cc3c(=O)[nH]cnc3n2)cc1`, the affinity in [1], expressed as Ki, was 186 nM.

With `O=C(Nc1ccc(Cn2cc3c(=O)[nH]cnc3n2)cc1)Nc1ccc(OCc2ccccc2)cc1`, affinity in [1] was put at a Ki of 108 nM.

Values taken from ChEMBL document CHEMBL1152769, “Exploiting the pyrazolo[3,4-d]pyrimidin-4-one ring system as a useful template to obtain potent adenosine deaminase inhibitors” (J Med Chem, 2009).
